Results as given in ChEMBL document CHEMBL1157626, “A concise synthesis of 1,4-dihydro-[1,4]diazepine-5,7-dione, a novel 7-TM receptor ligand core structure with melanocortin receptor agonist activity” (Bioorg Med Chem, 2010).
The source made the active and inactive calls. The calls are words filed in the database; no cut-off is given here.

What was measured:
[1] = target: T1, Melanocyte-stimulating hormone receptor (Homo sapiens, UniProt Q01726); assay: Agonist activity at human MC1R expressed in CHO cells at 10 uM after 4 hrs by luciferase reporter gene assay relative to alpha-melanocyte stimulating hormone; format: functional, cell-based
How it was run: (§1)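 CHO-6xCRE-luc+ cells expressing the human receptor, plated at 4000 cells/well in DMEM/F12 with 10% FBS 48 h before assay. Switched to serum-free medium 16 h before compound addition, then incubated 4 h at 37 °C. Luciferase read after 10 min dark adaptation. Activity expressed as % of fold stimulation by 1 × 10^-7 M NDP-aMSH (duplicate control wells).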
Target sequence in this assay (Q01726 whole entry, looked up): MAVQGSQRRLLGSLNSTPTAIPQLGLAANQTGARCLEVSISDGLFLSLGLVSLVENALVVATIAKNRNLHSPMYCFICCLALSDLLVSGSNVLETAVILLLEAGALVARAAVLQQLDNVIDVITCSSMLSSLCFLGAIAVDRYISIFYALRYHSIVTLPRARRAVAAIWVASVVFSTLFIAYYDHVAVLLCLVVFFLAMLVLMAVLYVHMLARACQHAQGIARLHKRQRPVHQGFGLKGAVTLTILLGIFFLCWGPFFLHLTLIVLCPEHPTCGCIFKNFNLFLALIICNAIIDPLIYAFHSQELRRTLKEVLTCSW

[2] = target: T1, Melanocyte-stimulating hormone receptor; assay: Agonist activity at human MC1R expressed in CHO cells after 4 hrs by luciferase reporter gene assay; format: functional, cell-based; how it was run: as §1
Target sequence in this assay (Q01726 whole entry): as the sequence (Q01726 whole entry, looked up) above

[3] = target: T2, Melanocortin receptor 4 (Homo sapiens, UniProt P32245); assay: Agonist activity at human MC4R expressed in CHO cells after 4 hrs by luciferase reporter gene assay; format: functional, cell-based; how it was run: as §1
[4] = target: T2, Melanocortin receptor 4; assay: Agonist activity at human MC4R expressed in CHO cells at 10 uM after 4 hrs by luciferase reporter gene assay relative to alpha-melanocyte stimulating hormone; format: functional, cell-based; how it was run: as §1
[5] = target: T2, Melanocortin receptor 4; assay: Agonist activity at human MC4R expressed in CHO cells after 4 hrs by luciferase reporter gene assay relative to alpha-melanocyte stimulating hormone; format: functional, cell-based; how it was run: as §1
[6] = target: T1, Melanocyte-stimulating hormone receptor; assay: Agonist activity at human MC1R expressed in CHO cells after 4 hrs by luciferase reporter gene assay relative to alpha-melanocyte stimulating hormone; format: functional, cell-based; design: concentration or dose not given beside the values; how it was run: as §1
Target sequence in this assay (Q01726 whole entry, looked up): as above

[7] = organism: Homo sapiens; assay: Selectivity for human MC1R over human MC4R
[8] = test system: Rattus norvegicus; assay: Anorexigenic activity in lean Sprague-Dawley rat assessed as suppression of peptide YY-induced food intake at 100 pmol, icv administered 15 mins before peptide YY challenge measured for 3 hrs in presence of MC4R antagonist SHU9119; format: functional, organism-based
How it was run: (§2)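 Lean Sprague-Dawley rats (~400 g) with third-ventricle cannulae. Saline or 1 nmol SHU9119 given ICV 30 min before vehicle (2% DMSO/saline) or test compound ICV. 0.23 nmol PYY given ICV 15 min later. Powdered chow intake logged every half hour for 3 h. N = 7–8 per group.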

[9] = test system: Rattus norvegicus; assay: Anorexigenic activity in lean Sprague-Dawley rat assessed as suppression of peptide YY-induced food intake at 100 pmol, icv administered 15 mins before peptide YY challenge measured for 3 hrs; format: functional, organism-based; how it was run: as §2

T2 sequence (P32245 whole entry): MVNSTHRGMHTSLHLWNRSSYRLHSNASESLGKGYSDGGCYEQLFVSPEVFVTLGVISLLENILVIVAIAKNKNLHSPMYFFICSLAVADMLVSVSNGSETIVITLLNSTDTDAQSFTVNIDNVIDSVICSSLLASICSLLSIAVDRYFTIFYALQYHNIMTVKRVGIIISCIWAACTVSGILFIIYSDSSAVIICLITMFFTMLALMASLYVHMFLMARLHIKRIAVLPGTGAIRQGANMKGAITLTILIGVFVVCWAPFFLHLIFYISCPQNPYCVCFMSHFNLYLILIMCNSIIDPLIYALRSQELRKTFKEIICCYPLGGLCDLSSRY

CC(C)N(C(=O)CN1C=CN(c2ccccc2)C(=O)[C@@H](Cc2n[nH]c3cc(F)ccc23)C1=O)c1ccccc1
Efficacy [1]: 2%
EC50 ([2]; read-out: EC50): > 30000 nM
EC50 ([3]; read-out: EC50): > 30000 nM
Efficacy [4]: 0%

O=C1[C@H](Cc2n[nH]c3ccccc23)C(=O)N(c2ccccc2)C=CN1CC(=O)N1CCCCc2ccccc21
Activity [5]: 20
EC50 ([2]; read-out: pEC50 (converted)): 61.7 nM
EC50 ([3]; read-out: pEC50 (converted)): 794 nM
Activity [6]: 76%

CC(C)N(C(=O)CN1C=CN(c2ccccc2)C(=O)[C@H](Cc2n[nH]c3cc(F)ccc23)C1=O)c1ccccc1
Activity [5]: 23
EC50 ([2]; read-out: pEC50 (converted)): 35.5 nM
EC50 ([3]; read-out: pEC50 (converted)): 1260 nM
Activity [6]: 79%

COc1ccc(N(C(=O)CN2C=CN(c3ccccc3)C(=O)[C@@H](Cc3n[nH]c4ccccc34)C2=O)C(C)C)cc1
EC50 ([2]; read-out: pEC50 (converted)): 1550 nM
EC50 ([3]; read-out: EC50): > 30000 nM
Efficacy [4]: 14%

CC(C)N(C(=O)CN1C=CN(c2ccccc2)C(=O)[C@@H](Cc2n[nH]c3ccccc23)C1=O)c1ccccc1
Efficacy [1]: 9%
EC50 ([2]; read-out: EC50): > 30000 nM
EC50 ([3]; read-out: EC50): > 30000 nM
Efficacy [4]: 3%

CC(C)N(C(=O)CN1C=CN(c2ccccc2)C(=O)[C@H](Cc2n[nH]c3ccccc23)C1=O)c1ccccc1
Activity [5]: 26
EC50 ([2]; read-out: pEC50 (converted)): 295 nM
EC50 ([3]; read-out: pEC50 (converted)): 1070 nM
Activity [6]: 54%

O=C1[C@@H](Cc2n[nH]c3ccccc23)C(=O)N(c2ccccc2)C=CN1CC(=O)N1CCCCc2ccccc21
Activity [5]: 27
EC50 ([2]; read-out: pEC50 (converted)): 1.58 nM
EC50 ([3]; read-out: pEC50 (converted)): 100 nM
Activity [6]: 86%

COc1ccc(N(C(=O)CN2C=CN(c3ccccc3)C(=O)C(Cc3n[nH]c4cc(F)ccc34)C2=O)C(C)C)cc1 (racemic)
Activity [5]: 39
EC50 ([3]; read-out: pEC50 (converted)): 355 nM
Activity [6]: 83%

COc1ccc(N(C(=O)CN2C=CN(c3cccnc3)C(=O)C(Cc3n[nH]c4cc(F)ccc34)C2=O)C(C)C)cc1 (racemic)
Activity [5]: 31
EC50 ([2]; read-out: pEC50 (converted)): 12.6 nM
EC50 ([3]; read-out: pEC50 (converted)): 661 nM
Activity [6]: 65%

COC1(Cc2n[nH]c3ccccc23)C(=O)N(CC(=O)N(c2ccc(F)cc2)C(C)C)C=CN(c2ccccc2)C1=O (racemic)
Activity [5]: 52
EC50 ([2]; read-out: pEC50 (converted)): 2950 nM
EC50 ([3]; read-out: pEC50 (converted)): 44.7 nM
Activity [6]: 33%

COc1ccc(N(C(=O)CN2C=CN(c3ccccc3)C(=O)C(Cc3cc[nH]n3)(Cc3n[nH]c4ccccc34)C2=O)C(C)C)cc1 (racemic)
Activity [5]: 16
EC50 ([2]; read-out: pEC50 (converted)): 398 nM
EC50 ([3]; read-out: pEC50 (converted)): 1050 nM
Activity [6]: 30%

COc1ccc(N(C(=O)CN2C=CN(Cc3ccccc3)C(=O)C(Cc3n[nH]c4ccccc34)C2=O)C(C)C)cc1 (racemic)
EC50 ([2]; read-out: pEC50 (converted)): 794 nM
EC50 ([3]; read-out: EC50): > 30000 nM
Activity [6]: 59%
Efficacy [4]: 6%

CC(C)N(C(=O)CN1C=CN(c2ccccc2)C(=O)C(Cc2n[nH]c3ccccc23)C1=O)c1ccc(OC(F)(F)F)cc1 (racemic)
Activity [5]: 78
EC50 ([3]; read-out: pEC50 (converted)): 151 nM
Activity [6]: 91%

COc1ccc(N(C(=O)CN2C=CN(c3ccccc3)C(=O)C(Cc3n[nH]c4ccccc34)(OC)C2=O)C(C)C)cc1 (racemic)
Activity [5]: 74
EC50 ([2]; read-out: pEC50 (converted)): 1380 nM
EC50 ([3]; read-out: pEC50 (converted)): 166 nM
Activity [6]: 58%

COc1ccc(N(C(=O)CN2C=CN(c3ccccc3)C(=O)C(Cc3nn(C)c4ccccc34)C2=O)C(C)C)cc1 (racemic)
Efficacy [1]: 6%
EC50 ([2]; read-out: EC50): > 30000 nM
EC50 ([3]; read-out: EC50): > 30000 nM
Efficacy [4]: 5%

CCn1nc(CC2C(=O)N(CC(=O)N(c3ccc(OC)cc3)C(C)C)C=CN(c3ccccc3)C2=O)c2ccccc21 (racemic)
Efficacy [1]: 2%
EC50 ([2]; read-out: EC50): > 30000 nM
EC50 ([3]; read-out: EC50): > 30000 nM
Efficacy [4]: 5%

O=C(CN1C=CN(c2ccccc2)C(=O)C(Cc2n[nH]c3ccccc23)C1=O)CP(=O)(Oc1ccccc1)Oc1ccccc1 (racemic)
Efficacy [1]: 1%
EC50 ([2]; read-out: EC50): > 30000 nM
EC50 ([3]; read-out: EC50): > 30000 nM
Efficacy [4]: 5%

CC(C)N(C(=O)CN1C=CN(c2ccccc2)C(=O)C(Cc2n[nH]c3ccccc23)C1=O)c1ccc(N2CCOCC2)cc1 (racemic)
EC50 ([2]; read-out: pEC50 (converted)): 832 nM
EC50 ([3]; read-out: EC50): > 30000 nM
Activity [6]: 22%
Efficacy [4]: 3%

CC(C)N(C(=O)CN1C=CN(C)C(=O)C(Cc2n[nH]c3cc(F)ccc23)C1=O)c1ccc(F)cc1 (racemic)
EC50 ([2]; read-out: pEC50 (converted)): 3720 nM
EC50 ([3]; read-out: EC50): > 30000 nM
Activity [6]: 62%
Efficacy [4]: 5%

CC(C)N(C(=O)CN1C=CN(c2ccccc2)C(=O)C(Cc2n[nH]c3cc(F)ccc23)C1=O)c1ccccc1 (racemic)
Activity [5]: 19
EC50 ([2]; read-out: pEC50 (converted)): 186 nM
EC50 ([3]; read-out: pEC50 (converted)): 537 nM
Activity [6]: 51%

O=C(CN1C=CN(c2ccccc2)C(=O)C(Cc2n[nH]c3ccccc23)C1=O)CP(=O)(O)Oc1ccccc1 (racemic)
Efficacy [1]: 3%
EC50 ([2]; read-out: EC50): > 30000 nM
EC50 ([3]; read-out: EC50): > 30000 nM
Efficacy [4]: 4%

O=C1C(Cc2n[nH]c3cc(F)ccc23)C(=O)N(c2ccccc2)C=CN1CC(=O)N1CCCCc2ccccc21 (racemic)
Selectivity ratio [7]: > 100
Activity [5]: 16
EC50 ([3]; read-out: pEC50 (converted)): 437 nM
Activity [6]: 61%

CC(C)N(C(=O)CN1C=CN(c2ccccc2)C(=O)C(Cc2n[nH]c3ccccc23)C1=O)c1ccc(F)cc1 (racemic)
Activity [5]: 22
EC50 ([3]; read-out: pEC50 (converted)): 282 nM
Activity [6]: 54%

CC(C)N(C(=O)CN1C=CN(c2ccccc2)C(=O)C(Cc2n[nH]c3cc(F)ccc23)C1=O)c1ccc(F)cc1 (racemic)
Activity [5]: 19
EC50 ([3]; read-out: pEC50 (converted)): 178 nM
Activity [6]: 53%

COc1ccc(N(C(=O)CN2C=CN(c3ccccc3)C(=O)C(Cc3n[nH]c4ccccc34)C2=O)C(C)C)cc1 (racemic)
inhibition [8]: inactive
Activity [5]: 45
EC50 ([3]; read-out: pEC50 (converted)): 708 nM
Activity [6]: 68%
inhibition [9]: Active

COc1ccc(N(C(=O)CN2C=CN(C3CCCCC3)C(=O)C(Cc3ccccc3)C2=O)C(C)C)cc1 (racemic)
Efficacy [1]: 0%
EC50 ([2]; read-out: EC50): > 30000 nM
EC50 ([3]; read-out: EC50): > 30000 nM
Efficacy [4]: 0%

O=C1C(Cc2n[nH]c3ccccc23)C(=O)N(c2ccccc2)C=CN1CC(=O)N1CCCCc2ccccc21 (racemic)
Activity [5]: 17
EC50 ([3]; read-out: pEC50 (converted)): 324 nM
Activity [6]: 61%

CC(C)N(C(=O)CN1C=CN(c2ccccc2)C(=O)C(Cc2n[nH]c3ccccc23)C1=O)c1ccccc1 (racemic)
Activity [5]: 22
EC50 ([2]; read-out: pEC50 (converted)): 708 nM
EC50 ([3]; read-out: pEC50 (converted)): 3240 nM
Activity [6]: 42%

COc1ccc(N(C(=O)CN2C=CN(c3cccnc3)C(=O)C(Cc3n[nH]c4ccccc34)C2=O)C(C)C)cc1 (racemic)
Activity [5]: 31
EC50 ([2]; read-out: pEC50 (converted)): 178 nM
EC50 ([3]; read-out: pEC50 (converted)): 2880 nM
Activity [6]: 60%

COc1ccc(N(C(=O)CN2C=CN(C3CCCCC3)C(=O)C(Cc3n[nH]c4ccccc34)C2=O)C(C)C)cc1 (racemic)
Efficacy [1]: 25%
EC50 ([2]; read-out: EC50): > 30000 nM
EC50 ([3]; read-out: EC50): > 30000 nM
Efficacy [4]: 19%

CC(C)N(C(=O)CN1C=CN(c2ccccc2)C(=O)C(Cc2n[nH]c3ccccc23)C1=O)c1ccc(O)cc1 (racemic) [listing 1 of 2 here]
EC50 ([2]; read-out: pEC50 (converted)): 550 nM
EC50 ([3]; read-out: pEC50 (converted)): 1000 nM

CC(C)N(C(=O)CN1C=CN(c2ccccc2)C(=O)C(Cc2n[nH]c3ccccc23)C1=O)c1ccc(O)cc1 (racemic) [listing 2 of 2 here]
Activity [5]: 30
Activity [6]: 54%

CC(C)N(C(=O)CN1C=CN(c2ccccc2)C(=O)C(Cc2n[nH]c3ccccc23)C1=O)c1ccc(O)cc1 (single isomer, unassigned; form 1) [listing 1 of 2 here]
EC50 ([3]; read-out: pEC50 (converted)): 1000 nM

CC(C)N(C(=O)CN1C=CN(c2ccccc2)C(=O)C(Cc2n[nH]c3ccccc23)C1=O)c1ccc(O)cc1 (single isomer, unassigned; form 1) [listing 2 of 2 here]
Activity [5]: 44
Activity [6]: 79%

CC(C)N(C(=O)CN1C=CN(c2ccccc2)C(=O)C(Cc2n[nH]c3ccccc23)C1=O)c1ccc(O)cc1 (single isomer, unassigned; form 2) [listing 1 of 2 here]
EC50 ([2]; read-out: pEC50 (converted)): 52.5 nM
EC50 ([3]; read-out: EC50): > 30000 nM

CC(C)N(C(=O)CN1C=CN(c2ccccc2)C(=O)C(Cc2n[nH]c3ccccc23)C1=O)c1ccc(O)cc1 (single isomer, unassigned; form 2) [listing 2 of 2 here]
Activity [6]: 16%
Efficacy [4]: 5%
